{"source": "ChEMBL document CHEMBL4152387", "about": "“Discovery of a Potent Grp94 Selective Inhibitor with Anti-Inflammatory Efficacy in a Mouse Model of Ulcerative Colitis” (J Med Chem, 2018)", "key": {"[1]": {"test_system": "Mus musculus", "assay": "Subacute toxicity in C57BL/6 mouse assessed as effect on spleen at 30 to 90 mg/kg, ip qd for 2 weeks by hematoxylin and eosin staining analysis", "assay_type": "organism-based", "details": "in vivo, 336 h"}, "[2]": {"molecular_target": "T1, Endoplasmin (Homo sapiens, UniProt P14625)", "T1 sequence (P14625 whole entry)": "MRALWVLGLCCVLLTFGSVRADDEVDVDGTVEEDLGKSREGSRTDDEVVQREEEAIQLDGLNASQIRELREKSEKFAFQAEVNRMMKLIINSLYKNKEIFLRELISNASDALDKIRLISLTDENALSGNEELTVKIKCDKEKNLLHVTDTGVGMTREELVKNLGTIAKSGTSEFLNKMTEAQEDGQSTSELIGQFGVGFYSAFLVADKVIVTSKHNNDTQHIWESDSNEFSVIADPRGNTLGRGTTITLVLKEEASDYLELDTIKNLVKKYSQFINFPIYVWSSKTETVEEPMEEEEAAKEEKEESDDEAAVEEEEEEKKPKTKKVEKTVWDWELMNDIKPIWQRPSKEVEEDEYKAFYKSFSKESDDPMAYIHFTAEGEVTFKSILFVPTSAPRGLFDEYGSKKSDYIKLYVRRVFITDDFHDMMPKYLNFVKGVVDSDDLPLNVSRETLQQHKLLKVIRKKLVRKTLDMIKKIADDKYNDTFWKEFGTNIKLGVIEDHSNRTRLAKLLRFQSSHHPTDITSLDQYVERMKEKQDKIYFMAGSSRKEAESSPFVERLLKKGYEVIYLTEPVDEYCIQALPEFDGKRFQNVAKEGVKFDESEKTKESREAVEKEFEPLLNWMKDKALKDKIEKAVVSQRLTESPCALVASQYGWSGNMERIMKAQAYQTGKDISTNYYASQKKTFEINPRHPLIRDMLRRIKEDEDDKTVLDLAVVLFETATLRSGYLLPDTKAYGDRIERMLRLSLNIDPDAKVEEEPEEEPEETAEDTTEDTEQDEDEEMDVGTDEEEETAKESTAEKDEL", "assay": "Inhibition of GRP94 in human PANC1 cells assessed as down-regulation of integrin alphaL levels after 36 hrs by Western blot analysis", "assay_type": "cell-based", "summary_of_the_method": "(§1)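 Panc-1 cells treated 36 h at indicated concentrations; cell surface protein extracted with a membrane-fractionation kit; Western blot for integrin α2 and αL with β-actin loading control, infrared fluorescent secondary detection.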"}, "[3]": {"test_system": "Mus musculus", "assay": "Anti-inflammatory activity in C57BL/6 mouse model of DSS-induced ulcerative colitis assessed reduction in colon shortening at 10 to 30 mg/kg, ip qd co-administrated with DSS measured on day 7 post dose", "assay_type": "functional, organism-based", "summary_of_the_method": "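Male C57BL/6 mice (20−22 g), n = 8 per group, 3% DSS in drinking water 7 days plus ip qd dosing at 10 or 30 mg/kg; vehicle controls. Sacrificed at day 7, colons collected; colon length measured and H&E-stained colon sections examined.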"}, "[4]": {"test_system": "Mus musculus", "assay": "Anti-inflammatory activity in ip dosed C57BL/6 mouse model of DSS-induced ulcerative colitis assessed reduction in TNFalpha levels in serum co-administrated once daily with DSS measured on day 7 post dose by ELISA", "assay_type": "functional, organism-based", "summary_of_the_method": "(§2)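 DSS colitis in male C57BL/6 mice (3% DSS in water, 7 days, ip qd co-dosing, vehicle controls). Serum and colons taken at sacrifice on day 7; colon homogenate supernatants and serum assayed for mouse TNFα and IL-6 by ELISA kits; n = 5 samples per group.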"}, "[5]": {"molecular_target": "T2, Heat shock protein HSP 90-alpha (Homo sapiens, UniProt P07900)", "assay": "Binding affinity to human His-tagged HSP90alpha N-terminal domain (1 to 236 residues) expressed in Escherichia coli BL21star (DE3) association constant by biolayer interferometry", "details": "read-out: K", "summary_of_the_method": "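Biotinylated His-tagged N-terminal protein, labelled in PBS pH 7.4 at one molar ratio with excess biotin removed by overnight dialysis, was loaded at 400 nM final onto streptavidin biosensors pre-wetted 10 min in kinetics buffer (PBS, 0.05% BSA, 0.01% Tween-20). Four compound concentrations in kinetics buffer were then tested for binding, with all data collected at 30 °C.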"}, "[6]": {"species": "Canis lupus familiaris", "assay": "Binding affinity to dog His-tagged biotinylated GRP94 N41 deletion mutant (69 to 337 residues) expressed in Escherichia coli BL21star (DE3) assessed as association constant by biolayer interferometry", "summary_of_the_method": "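His-tagged Grp94N biotinylated at one molar ratio in PBS pH 7.4, dialysed overnight, loaded at 400 nM on streptavidin biosensors after 10 min prewetting in PBS, 0.05% BSA, 0.01% Tween-20. Four compound concentrations in this buffer tested; binding recorded at 30 °C by biolayer interferometry.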"}, "[7]": {"test_system": "Mus musculus", "assay": "Subacute toxicity in C57BL/6 mouse assessed as behavioral abnormalities at 30 to 90 mg/kg, ip qd for 2 weeks", "assay_type": "organism-based", "details": "in vivo, 336 h"}, "[8]": {"test_system": "Mus musculus", "assay": "Subacute toxicity in C57BL/6 mouse assessed as body weight loss at 30 to 90 mg/kg, ip qd for 2 weeks measured every other day", "assay_type": "organism-based", "details": "in vivo, 336 h"}, "[9]": {"species": "Canis lupus familiaris", "assay": "Binding affinity to dog GST-tagged GRP94 N41 deletion mutant (69 to 337 residues) expressed in Escherichia coli BL21star (DE3) at 40 uM by NMR based CPMG assay"}, "[10]": {"test_system": "Mus musculus", "assay": "Anti-inflammatory activity in C57BL/6 mouse model of DSS-induced ulcerative colitis assessed reduction in p65 expression in colonic tissues at 10 to 30 mg/kg, ip qd co-administrated with DSS measured on day 7 post dose", "assay_type": "functional, organism-based", "summary_of_the_method": "(§3)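 DSS colitis in male C57BL/6 mice (3% DSS, 7 days, ip qd 10 or 30 mg/kg, vehicle controls); colons flash-frozen at day 7, homogenized in lysis buffer with protease/phosphatase inhibitors. Equal protein by BCA run on SDS-PAGE, PVDF, 1% BSA block, primary antibodies 37 °C 1 h then 4 °C overnight, DyLight 800 secondary, infrared scan; β-actin loading control.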"}, "[11]": {"test_system": "Mus musculus", "assay": "Anti-inflammatory activity in C57BL/6 mouse model of DSS-induced ulcerative colitis assessed reduction in TLR2 expression in colonic tissues at 10 to 30 mg/kg, ip qd co-administrated with DSS measured on day 7 post dose", "assay_type": "functional, organism-based", "summary_of_the_method": "as §3"}, "[12]": {"molecular_target": "T2, Heat shock protein HSP 90-alpha", "assay": "Inhibition of FITC-geldanamycin binding to human His-tagged HSP90alpha N-terminal domain (1 to 236 residues) expressed in Escherichia coli BL21star (DE3) at 100 uM after 4 hrs by FP assay relative to control", "summary_of_the_method": "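Hsp90αN (15 nM final) with GM-FITC (6 nM final) and compound in HEPES/KCl/MgCl2 buffer pH 7.4 with NP40, DTT, BGG; 4 h at 4 °C in dark; FP at ex 485/em 535 nm; inhibition computed against GM-FITC-only and protein-plus-probe controls; n = 3.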"}, "[13]": {"test_system": "Mus musculus", "assay": "Anti-inflammatory activity in C57BL/6 mouse model of DSS-induced ulcerative colitis assessed mortality at 10 mg/kg, ip qd co-administrated with DSS measured on day 7 post dose", "assay_type": "functional, organism-based", "summary_of_the_method": "(§4)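 Male C57BL/6 mice (20−22 g), randomized, n = 8 per group; 3% DSS (36−50 KD) in drinking water for 7 days, with compound given ip once daily alongside; normal and disease controls received vehicle. Deaths counted at day 7.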"}, "[14]": {"assay": "Inhibition of FITC-geldanamycin binding to dog GST-tagged GRP94 N41 deletion mutant (69 to 337 residues) expressed in Escherichia coli BL21star (DE3) after 4 hrs by GM-FITC-based FP assay", "set-up": "species or system Canis lupus familiaris"}, "[15]": {"molecular_target": "T1, Endoplasmin", "assay": "Inhibition of GRP94 in human PANC1 cells assessed as down-regulation of integrin alpha2 levels after 36 hrs by Western blot analysis", "assay_type": "cell-based", "summary_of_the_method": "as §1"}, "[16]": {"test_system": "Mus musculus", "assay": "Anti-inflammatory activity in ip dosed C57BL/6 mouse model of DSS-induced ulcerative colitis assessed reduction in IL6 levels in colonic tissues co-administrated once daily with DSS measured on day 7 post dose by ELISA", "assay_type": "functional, organism-based", "summary_of_the_method": "as §2"}, "[17]": {"test_system": "Mus musculus", "assay": "Anti-inflammatory activity in C57BL/6 mouse model of DSS-induced ulcerative colitis assessed reduction in disease activity index at 10 to 30 mg/kg, ip qd co-administrated with DSS measured until day 7 post dose", "assay_type": "functional, organism-based", "summary_of_the_method": "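Male C57BL/6 mice (20−22 g), n = 8 per group, 3% DSS in drinking water for 7 days with ip qd dosing at 10 or 30 mg/kg; vehicle for normal and disease controls. Body weight, stool consistency and rectal bleeding recorded daily; DAI scored from weight loss, stool consistency and stool blood.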"}, "[18]": {"test_system": "Mus musculus", "assay": "Anti-inflammatory activity in C57BL/6 mouse model of DSS-induced ulcerative colitis assessed mortality at 30 mg/kg, ip qd co-administrated with DSS measured on day 7 post dose", "assay_type": "functional, organism-based", "summary_of_the_method": "as §4"}, "[19]": {"test_system": "Mus musculus", "assay": "Subacute toxicity in C57BL/6 mouse assessed as effect on lung at 30 to 90 mg/kg, ip qd for 2 weeks by hematoxylin and eosin staining analysis", "assay_type": "organism-based", "details": "in vivo, 336 h"}}, "note": "The source made the active and inactive calls. No cut-off for these calls is given here.", "data": [{"smiles": "CC(C)c1ccc(-c2ccc(N[C@H]3CC[C@H](O)CC3)c(C(N)=O)c2)cc1", "values": [{"measurement": "Activity", "setting": "[1]", "result": "Non-Toxic"}, {"measurement": "inhibition", "setting": "[2]", "result": "Dose-dependent effect"}, {"measurement": "Activity", "setting": "[3]", "result": "inactive"}, {"measurement": "Activity", "setting": "[4]", "result": "Dose-dependent effect"}, {"measurement": "kon", "setting": "[5]", "result": 1680, "unit": "M⁻¹ s⁻¹"}, {"measurement": "K", "setting": "[6]", "result": 6.38, "unit": "×10⁵ /M/s"}, {"measurement": "Activity", "setting": "[7]", "result": "Non-Toxic"}, {"measurement": "Activity", "setting": "[8]", "result": "Non-Toxic"}, {"measurement": "Activity", "setting": "[9]", "result": "Active"}, {"measurement": "Activity", "setting": "[10]", "result": "Active"}, {"measurement": "Activity", "setting": "[11]", "result": "Active"}, {"measurement": "inhibition (INH)", "setting": "[12]", "result": "Not Active"}, {"measurement": "Activity", "setting": "[13]", "result": "inactive"}, {"measurement": "IC50", "setting": "[14]", "result": 2, "unit": "nM"}, {"measurement": "inhibition", "setting": "[15]", "result": "Dose-dependent effect"}, {"measurement": "Activity", "setting": "[16]", "result": "Dose-dependent effect"}, {"measurement": "Activity", "setting": "[17]", "result": "Active"}, {"measurement": "Activity", "setting": "[18]", "result": "Active"}, {"measurement": "Activity", "setting": "[19]", "result": "Non-Toxic"}]}]}
